Source: article PMC5882533 (Cancer discovery, 2018)
Several values for one entry are separate records, joined by “and”; a condition that tells them apart may be missing. Equal values may be shown once.

How the values were obtained:
primary CLL cells = test: Proliferation of CpG stimulated primary CLL cells; type: cell-based, human; conditions: for proliferation of CpG stimulated primary CLL cells: increasing doses, 72h continuously or 4h followed by washout
How it was run: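 Primary CLL cells came from patients meeting 2008 IWCLL criteria. They were either stimulated with CpG oligonucleotides (TLR9 agonist) or left unstimulated (basal). Cells were given increasing concentrations of test compound, either continuously for 72 h or for 4 h followed by washout. Proliferation was measured by MTS assay. Data are shown per individual patient, with averages.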

OCI-LY1 = test: Proliferation of OCI-LY1 cells; type: cell-based, human; conditions: for proliferation: OCI-LY1, increasing doses, 72h
MEC-1 = test: Proliferation of MEC-1 cells; type: cell-based, human; conditions: for proliferation: MEC-1, increasing doses, 72h
bromodomain of CBP = bromodomain of CBP (Homo sapiens, UniProt Q92793); test: Binding affinity
[1] = Plasma levels in wild type B6 mice; type: in vivo; conditions: B6, mouse, oral, 20 mg/kg
Half-life in dogs = conditions: dog, in vivo
[2] = Plasma exposure in Ba/F3 splenomegaly mouse model; type: in vivo; conditions: 2 mg/kg
healthy T-cells = test: Proliferation of healthy T-cells stimulated with CD3/CD28 agonist antibodies; type: cell-based, human; conditions: washout conditions
Half-life in rodents = conditions: in vivo
[3] = system: Ba/F3 (murine interleukin-3 dependent pro-B cell line) splenomegaly
[4] = system: Eμ-TCL1 CD5/CD19 positive CLL-like leukemia; test: Eμ-TCL1 transgenic mice with de novo leukemia, tumor burden; type: in vivo, mouse
BET family members = test: Blocking interactions mediated by the four BET family members; type: biochemical
[5] = Plasma drug levels in MV4-11 tumor xenograft SCID mice; type: in vivo; conditions: mouse
[6] = system: stromal cells (9–15c and Hs27); test: Stromal cell viability; type: cell-based
[7] = system: primary CLL cells co-cultured on stromal cells (9–15c and Hs27); test: CLL cell viability in stromal co-culture; type: cell-based, human; conditions: 1, 2 or 5μM, 72 h
[8] = system: Eμ-Myc/TCL1 leukemia/lymphoma
[9] = molecular target: T1, bromodomain of EP300 (p300) (Homo sapiens, UniProt Q09472); test: Binding affinity
T1 sequence (Q09472 1049-1156 limits assumed): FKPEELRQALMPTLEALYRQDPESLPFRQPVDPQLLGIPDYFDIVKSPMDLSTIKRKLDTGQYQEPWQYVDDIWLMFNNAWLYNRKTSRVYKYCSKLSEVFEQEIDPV

Sequence of bromodomain of CBP (Q92793 1085-1192 limits assumed): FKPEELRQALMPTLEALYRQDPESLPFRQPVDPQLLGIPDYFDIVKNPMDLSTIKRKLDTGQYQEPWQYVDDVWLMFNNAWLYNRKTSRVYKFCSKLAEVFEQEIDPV

For `Cc1sc2c(c1C)C(c1ccc(Cl)cc1)=N[C@@H](CC(=O)OC(C)(C)C)c1nnc(C)n1-2` [JQ1, reference compound], the “proliferation of CpG stimulated primary CLL cells” value (primary CLL cells) was “Dose-dependent decrease of proliferation”, the proliferation (OCI-LY1) was “Dose dependent decrease of proliferation” and the proliferation (MEC-1) was “Dose dependent decrease of proliferation”.
In the case of `CCNC(=O)C[C@@H]1N=C(c2ccc(Cl)cc2)c2cc(OC)ccc2-n2c(C)nnc21` [iBET762], the “proliferation of CpG stimulated primary CLL cells” value (primary CLL cells) is reported as “Dose-dependent decrease of proliferation”.
In the case of `Cc1noc(C)c1-c1cnc2c(-c3ccc(C(=O)O)cc3)cn([C@@H](C)c3ccccn3)c2c1` [PLX51107], the “inhibition of proliferation or toxicity” value (primary CLL cells; CLL cells under basal condition) is reported as “not observed”, the “proliferation of CpG stimulated primary CLL cells” value (primary CLL cells) is reported as “Dose-dependent decrease of proliferation” and the Kd (bromodomain of CBP) is reported as ~100 nM. For the same molecule, the AUC(0-t) [1] was 96700 ng·h/mL and 220 µM·h, the half-life (Half-life in dogs) was < 3 h and the AUC(0-t) [2] was 17700 ng·h/mL and 40 µM·h. For the same molecule, the anti-proliferative effect (healthy T-cells) was “no anti-proliferative effect”, the “IC50 compared to iBET762, JQ1, or OTX015” value (OCI-LY1; OCI-LY1) was “lower IC50” and the proliferation (OCI-LY1) was “Dose dependent decrease of proliferation”. For the same molecule, the half-life (Half-life in rodents) was < 3 h, the inhibition of splenomegaly ([3]; 2 mg/kg PLX51107 dose) was “Approximately 75%” and the tolerability ([3]; mouse, in vivo) was “well tolerated”. The “leukemic disease burden in peripheral blood and spleen vs vehicle” value ([4]; 20 mg/kg daily, oral gavage, eight days) was “significantly reduced leukemic disease burden”, the “reduction of tumor burden compared with OTX015 (50 mg/kg, qd)” value ([4]; PLX51107 20 mg/kg, qd, thirty day study) was “more effective than OTX015” and the “potency in blocking interactions mediated by the four BET family members” value (BET family members) was “low nanomolar potency”. The AUC(0-t) [5] was 90100 ng·h/mL and 205 µM·h, the half-life [5] was 2.8 h and the “effect on stromal cell viability” value [6] was “no effect on stromal cell viability”. The “cytotoxicity on CLL cells” value [7] was “induces significant cytotoxicity”, the survival ([8]; 20 mg/kg, qd, oral gavage, 70 days treatment) was “significantly prolonged survival” and the tolerability ([8]; mouse, in vivo) was “well tolerated”. For the same molecule, the Kd [9] was ~100 nM, the “IC50 compared to iBET762, JQ1, or OTX015” value (MEC-1; MEC-1) was “lower IC50” and the proliferation (MEC-1) was “Dose dependent decrease of proliferation”.
With `Cc1sc2c(c1C)C(c1ccc(Cl)cc1)=N[C@@H](CC(=O)Nc1ccc(O)cc1)c1nnc(C)n1-2` [OTX015, reference compound] the “proliferation of CpG stimulated primary CLL cells” value (primary CLL cells) was “Dose-dependent decrease of proliferation”, the proliferation (OCI-LY1) was “Dose dependent decrease of proliferation” and the “efficacy on splenomegaly relative to 2 mg/kg PLX51107” value ([3]; 25 mg/kg OTX015) was “same level of efficacy”. The proliferation (MEC-1) was “Dose dependent decrease of proliferation”.
